For 36 molecules, IC50 and inhibition results are on record in ChEMBL document CHEMBL3108713, “Identification of ML251, a Potent Inhibitor of T. brucei and T. cruzi Phosphofructokinase” (ACS Med Chem Lett, 2014).

In experiment [1] the target is T1, ATP-dependent 6-phosphofructokinase (Trypanosoma brucei, UniProt O15648).
T1 sequence (O15648 whole entry): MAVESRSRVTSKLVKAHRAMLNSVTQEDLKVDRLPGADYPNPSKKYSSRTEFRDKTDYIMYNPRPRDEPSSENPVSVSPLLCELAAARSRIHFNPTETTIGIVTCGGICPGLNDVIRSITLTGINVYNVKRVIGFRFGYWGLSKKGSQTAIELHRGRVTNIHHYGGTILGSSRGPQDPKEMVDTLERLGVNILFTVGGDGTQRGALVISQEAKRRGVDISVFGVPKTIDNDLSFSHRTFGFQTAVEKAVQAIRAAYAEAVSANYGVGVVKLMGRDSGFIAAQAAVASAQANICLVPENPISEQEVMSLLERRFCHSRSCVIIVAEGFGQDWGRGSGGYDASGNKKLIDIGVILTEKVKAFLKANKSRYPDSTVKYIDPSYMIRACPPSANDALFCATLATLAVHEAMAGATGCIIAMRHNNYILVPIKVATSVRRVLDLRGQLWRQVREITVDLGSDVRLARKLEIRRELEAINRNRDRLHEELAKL
Put plainly: Inhibition of Trypanosoma brucei PFK-mediated ADP production using ATP/fructose-6-phosphate as substrate by luciferase based luminescence assay. Put shortly: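 Recombinant enzyme; ADP formed by PFK detected with modified luciferase (ADP-Glo) luminescent end-point in 1536-well format.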

Experiment [2] concerns the target T2, ATP-dependent 6-phosphofructokinase (Trypanosoma brucei) (UniProt O15648).
T2 sequence (whole entry): T1 sequence (O15648 whole entry)
The experiment can be described thus: Inhibition of Trypanosoma brucei PFK-mediated ADP production using ATP/fructose-6-phosphate as substrate at 57 uM by luciferase based luminescence assay. Put shortly:
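Recombinant T. brucei PFK; ADP formed by the enzyme is converted to a luminescent signal by a modified luciferase ADP-Glo detection, read at end point.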

Experiment [3] has as its target T3, ATP-dependent 6-phosphofructokinase (Trypanosoma cruzi) (UniProt Q4E657).
T3 sequence (whole entry): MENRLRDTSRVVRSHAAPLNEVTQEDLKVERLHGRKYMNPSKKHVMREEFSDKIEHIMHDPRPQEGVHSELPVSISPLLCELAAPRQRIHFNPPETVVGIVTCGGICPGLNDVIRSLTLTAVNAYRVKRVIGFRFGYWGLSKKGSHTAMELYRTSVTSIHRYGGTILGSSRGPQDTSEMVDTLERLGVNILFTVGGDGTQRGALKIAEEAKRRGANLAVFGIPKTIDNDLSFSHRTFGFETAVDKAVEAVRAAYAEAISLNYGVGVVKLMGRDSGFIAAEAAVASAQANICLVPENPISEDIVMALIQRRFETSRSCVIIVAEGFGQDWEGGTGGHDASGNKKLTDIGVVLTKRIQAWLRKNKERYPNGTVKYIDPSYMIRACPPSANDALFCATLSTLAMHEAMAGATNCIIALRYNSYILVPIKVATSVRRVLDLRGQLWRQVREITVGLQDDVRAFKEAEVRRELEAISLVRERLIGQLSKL
Put plainly: Inhibition of Trypanosoma cruzi PFK at 57 uM. Put shortly:
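PFK activity is measured by coupling ADP production to ADP-Glo luciferase luminescence at end point. Percent inhibition is recorded at 57 μM, the highest concentration of the dose series, with at least 3 separate experiments averaged.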

The target in experiment [4] is T4, ATP-dependent 6-phosphofructokinase (Trypanosoma cruzi, UniProt Q4E657).
T4 sequence (Q4E657 whole entry): T3 sequence (whole entry)
The experiment can be described thus: Inhibition of Trypanosoma cruzi PFK.

The structures appear in SMILES notation. A value given as a limit tells only on which side of the number the result lay.

Consider `Cc1cc(NS(=O)(=O)c2ccc(NC(=O)Cc3ccc(C)c(C)c3)cc2)no1`, for which the figures for the IC50 in experiment [1] and in experiment [4] were 18300 nM and 6500 nM, respectively. In addition, the inhibition in experiment [2] and in experiment [3] was greater than 80% each time.

Regarding `Cc1cc(NS(=O)(=O)c2ccc(NC(=O)c3ccc(Cl)c(Cl)c3)cc2)no1`, the IC50 stood at 14600 nM in experiment [1] and 20600 nM in experiment [4]. Moreover, the inhibition in experiment [2] and in experiment [3] was greater than 80% each time.

In the case of `O=C(Cc1ccc(Cl)c(Cl)c1)Nc1ccc(S(=O)(=O)Nc2cccc(C(=O)O)c2)cc1`, the 50% inhibitory concentration (IC50) in experiment [1] is 260 nM; in experiment [4] it was 580 nM. Also, the inhibition in experiment [2] and in experiment [3] was greater than 80% each time.

For the molecule `O=C(Cc1ccc(Cl)c(Cl)c1)Nc1ccc(S(=O)(=O)Nc2nccs2)cc1`, the IC50 in experiment [1] amounted to 79 nM; in experiment [4], 41 nM. Besides, the inhibition in experiment [2] and in experiment [3] was greater than 80% each time.

Turning to `Cc1cc(NS(=O)(=O)c2ccc(NC(=O)C(C)(C)c3ccc(Cl)c(Cl)c3)cc2)no1`, the IC50 stood at 36600 nM in experiment [1] and 36500 nM in experiment [4]. In addition, the inhibition in experiment [2] and in experiment [3] was greater than 80% in each case.

`Cc1cc(NC(=O)c2ccc(NC(=O)Cc3ccc(Cl)c(Cl)c3)cc2)no1`: the IC50 in experiment [1] and in experiment [4] was greater than 57000 nM in each case.

As for `O=C(Cc1ccc(Cl)c(Cl)c1)Nc1ccc(S(=O)(=O)O)cc1`, the IC50 in experiment [1] worked out at 650 nM; in experiment [4], 460 nM. In addition, the inhibition in experiment [2] and in experiment [3] was greater than 80% each time.

As to `Cc1cc(NS(=O)(=O)c2ccc(NC(=O)Cc3cccc(Cl)c3)cc2)no1`, the IC50 in experiment [1] was 7300 nM; in experiment [4] it was 2590 nM. Moreover, the inhibition in experiment [2] and in experiment [3] was greater than 80% each time.

Regarding `Cc1cc(NC(=O)c2csc(NC(=O)Cc3ccc(Cl)c(Cl)c3)n2)no1`, the IC50 in experiment [1] and in experiment [4] was greater than 57000 nM in each case.

In the case of `Cc1cc(NS(=O)(=O)c2ccc(NS(=O)(=O)Cc3ccc(Cl)c(Cl)c3)cc2)no1`, the results for the IC50 in experiment [1] and in experiment [4] were 37000 nM and greater than 57000 nM, respectively. In experiment [2], this molecule registered an inhibition greater than 80%.

On to `O=C(Cc1ccc(Cl)c(Cl)c1)Nc1ccc(S(=O)(=O)Nc2cccc(O)c2)cc1`, for which the values for the IC50 in experiment [1] and in experiment [4] were 1460 nM and 1630 nM, respectively. In addition, the inhibition in experiment [2] and in experiment [3] was greater than 80% each time.

Regarding `Cc1cc(NS(=O)(=O)c2ccc(NC(=O)Cc3ccc(C)c(F)c3)cc2)no1`, the IC50 in experiment [1] is 5800 nM; in experiment [4], 4600 nM. Also, the inhibition in experiment [2] and in experiment [3] was greater than 80% in each case.

For the molecule `Cc1cc(NS(=O)(=O)c2cccc(NC(=O)Cc3ccc(Cl)c(Cl)c3)c2)no1`, the IC50 in experiment [1] and in experiment [4] was 16300 nM throughout. The inhibition in experiment [2] and in experiment [3] was greater than 80% in each case.

On to `Cc1cc(NS(=O)(=O)CCNC(=O)Cc2ccc(Cl)c(Cl)c2)no1`, for which the IC50 in experiment [1] was 32600 nM; in experiment [4] it was 16300 nM. Further, the inhibition in experiment [2] and in experiment [3] was greater than 80% in each case.

As to `Cc1cc(NS(=O)(=O)c2ccc(NCCc3ccc(Cl)c(Cl)c3)cc2)no1`, the IC50 in experiment [1] stood at 6000 nM; in experiment [4], 16300 nM. Moreover, the inhibition in experiment [2] and in experiment [3] was greater than 80% in each case.

For `Cc1cc(NS(=O)(=O)c2ccc(C(=O)NCc3ccc(Cl)c(Cl)c3)cc2)no1`, the concentration for half-maximal inhibition (IC50) in experiment [1] amounted to 5160 nM; in experiment [4], 2910 nM. Also, the inhibition in experiment [2] and in experiment [3] was greater than 80% throughout.

Consider `Cc1cc(NS(=O)(=O)c2ccc(NC(=O)Cc3ccc4ccccc4c3)cc2)no1`, for which the IC50 in experiment [1] was 6510 nM; in experiment [4], 1830 nM. For the same molecule, the inhibition in experiment [2] and in experiment [3] was greater than 80% throughout.

As to `Cc1cc(N(C)S(=O)(=O)c2ccc(NC(=O)Cc3ccc(Cl)c(Cl)c3)cc2)no1`, the IC50 worked out at 2910 nM in experiment [1] and 2060 nM in experiment [4]. Further, the inhibition in experiment [2] and in experiment [3] was greater than 80% in each case.

On to `Cc1ccc(C(=O)Nc2ccc(S(=O)(=O)O)c3cc(S(=O)(=O)O)cc(S(=O)(=O)O)c23)cc1NC(=O)c1cccc(NC(=O)Nc2cccc(C(=O)Nc3cc(C(=O)Nc4ccc(S(=O)(=O)O)c5cc(S(=O)(=O)O)cc(S(=O)(=O)O)c45)ccc3C)c2)c1` [SURAMIN], for which, in experiment [1], half-maximal inhibition (IC50) was put at 3000 nM.

Consider `Cc1cc(NS(=O)(=O)c2ccc(NC(=O)Cc3ccccc3)cc2)no1`, for which the results for the IC50 in experiment [1] and in experiment [4] were 36600 nM and 20600 nM, respectively. The inhibition in experiment [2] and in experiment [3] was greater than 80% in each case.

On to `Cc1cc(NS(=O)(=O)c2ccc(NC(=O)Cc3ccc(Cl)cc3)cc2)no1`, for which the concentration for half-maximal inhibition (IC50) in experiment [1] was 1830 nM; in experiment [4] it was 1460 nM. For the same molecule, the inhibition in experiment [2] and in experiment [3] was greater than 80% throughout.

Regarding `O=C(Cc1ccc(Cl)c(Cl)c1)Nc1ccc(S(=O)(=O)Nc2cc[nH]n2)cc1`, the IC50 in experiment [1] was 520 nM; in experiment [4], 730 nM. The inhibition in experiment [2] and in experiment [3] was greater than 80% each time.

On to `O=C(Cc1ccc(F)c(Cl)c1)Nc1ccc(S(=O)(=O)Nc2nccs2)cc1`, for which the IC50 in experiment [1] was determined as 24 nM; in experiment [4], 120 nM. Moreover, the inhibition in experiment [2] and in experiment [3] was greater than 80% in each case.

For `COc1ccc(CC(=O)Nc2ccc(S(=O)(=O)Nc3cc(C)on3)cc2)cc1OC`, the IC50 in experiment [1] and in experiment [4] was greater than 57000 nM throughout.

Turning to `O=C(Cc1ccc(Cl)c(Cl)c1)Nc1ccc(S(=O)(=O)Nc2cncnc2)cc1`, the IC50 turned out to be 820 nM in experiment [1] and 730 nM in experiment [4]. For the same molecule, the inhibition in experiment [2] and in experiment [3] was greater than 80% throughout.

Take `Cc1cc(NS(=O)(=O)c2ccc(N(C)C(=O)Cc3ccc(Cl)c(Cl)c3)cc2)no1`: the IC50 in experiment [1] was found to be 6510 nM; in experiment [4] it was 1300 nM. In addition, the inhibition in experiment [2] and in experiment [3] was greater than 80% each time.

Take `COc1ccc(CC(=O)Nc2ccc(S(=O)(=O)Nc3cc(C)on3)cc2)cc1C`: the IC50 in experiment [1] is greater than 57000 nM; in experiment [4] it was 20600 nM. Also, the inhibition in experiment [3] was greater than 80%.

For the molecule `Cc1cc(NS(=O)(=O)c2ccc(NC(=O)Cc3ccc(Cl)c(F)c3)cc2)no1`, the results for the half-inhibitory concentration (IC50) in experiment [1] and in experiment [4] were 700 nM and 650 nM, respectively. The inhibition in experiment [2] and in experiment [3] was greater than 80% in each case.

On to `O=C(Cc1ccc(Cl)c(Cl)c1)Nc1ccc(S(=O)(=O)Nc2ccc(C(=O)O)cc2)cc1`, for which the IC50 in experiment [1] was 160 nM; in experiment [4] it was 290 nM. Also, the inhibition in experiment [2] and in experiment [3] was greater than 80% each time.

`O=C(Cc1ccc(Cl)c(Cl)c1)Nc1ccc(S(=O)(=O)Nc2nncs2)cc1`: the IC50 in experiment [1] turned out to be 112 nM; in experiment [4] it was 52 nM. Also, the inhibition in experiment [2] and in experiment [3] was greater than 80% in each case.

Regarding `Cc1cc(NS(=O)(=O)c2ccc(NC(=O)Cc3ccc(Cl)c(Cl)c3)cc2)n(C)n1`, the IC50 in experiment [1] worked out at 2310 nM; in experiment [4], 1160 nM. Also, the inhibition in experiment [2] and in experiment [3] was greater than 80% each time.

For `Cc1cc(NS(=O)(=O)c2ccc(NC(=O)CCc3ccc(Cl)c(Cl)c3)cc2)no1`, the IC50 was 5170 nM in experiment [1] and 6510 nM in experiment [4]. The inhibition in experiment [2] and in experiment [3] was greater than 80% throughout.

In the case of `Cc1cc(NS(=O)(=O)Cc2ccc(NC(=O)Cc3ccc(Cl)c(Cl)c3)cc2)no1`, the IC50 in experiment [1] was 2590 nM; in experiment [4], 3260 nM. Also, the inhibition in experiment [2] and in experiment [3] was greater than 80% throughout.

`Cc1cc(NS(=O)(=O)c2ccc(NC(=O)Cc3ccc(Cl)cc3Cl)cc2)no1`: the IC50 was 4610 nM in experiment [1] and 14600 nM in experiment [4]. The inhibition in experiment [2] and in experiment [3] was greater than 80% in each case.

For `Cc1cc(NS(=O)(=O)c2ccc(NC(=O)Cc3ccc(F)c(Cl)c3)cc2)no1`, the results for the IC50 in experiment [1] and in experiment [4] were 730 nM and 460 nM, respectively. Also, the inhibition in experiment [2] and in experiment [3] was greater than 80% each time.

Consider `CCOC(=O)c1cccc(NS(=O)(=O)c2ccc(NC(=O)Cc3ccc(Cl)c(Cl)c3)cc2)c1`, for which the half-maximal inhibitory concentration (IC50) in experiment [1] and in experiment [4] was greater than 57000 nM each time.
